These results are taken from ChEMBL document CHEMBL1144665, “Benzyl ether-linked glucuronide derivative of 10-hydroxycamptothecin designed for selective camptothecin-based anticancer therapy” (J Med Chem, 2008).

Data set [1] in a line: Aqueous solubility in phosphate buffer at pH 4.0. Format: physicochemical. In short, it runs like this:
(§1)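 Excess solid equilibrated in 100 mM phosphate buffer (pH 4.0 or 7.0) at 25 °C for 24 h. Filtered through 0.2 µm, diluted in mobile phase and quantified by HPLC with fluorescence detection against calibration curves. Single determination.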

A short description of data set [2]: Aqueous solubility in phosphate buffer at pH 7.0. The class given is physicochemical. The essentials:
as §1

Data set [3] has as its system COLO 205. Description: Cytotoxicity against human Colo 205 cells assessed as inhibition of [3H]thymidine after 48 hrs. The class given is functional, cell-based. In short, it runs like this: (§2)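 Exponentially growing cells, 5 × 10³/well in RPMI with 10% bovine serum and penicillin/streptomycin, 37 °C, 5% CO₂, exposed to a range of drug concentrations (DMSO final ≤0.5%; vehicle controls). After 48 h, 12 h [³H]thymidine pulse (1 µCi/well); trypsinized cells counted for radioactivity. Triplicate wells, 1–3 experiments; IC50 interpolated from log dose–response curves.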

Data set [4] concerns HepG2. As to the kind of experiment: Cytotoxicity against human HepG2 cells assessed as inhibition of [3H]thymidine after 48 hrs. Format: functional, cell-based. The essentials:
as §2

Data set [5] can be described thus: Cytotoxicity against human H298 cells assessed as inhibition of [3H]thymidine after 48 hrs. The class given is functional, cell-based. The essentials:
as §2

In data set [6] the test system is HT-29. As to the kind of experiment: Cytotoxicity against human HT29 cells assessed as inhibition of [3H]thymidine after 48 hrs. Format: functional, cell-based. The essentials:
as §2

For data set [7], the system named is Escherichia coli. Description: Ratio of […] of Escherichia coli beta-glucuronidase. In short, it runs like this: (§3)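 Prodrug at various concentrations incubated with 0.125 µg/mL E. coli β-glucuronidase, pH 7.0, 37 °C, 20 min; stopped with ice-cold MeOH to precipitate protein. Substrate and released 10-hydroxycamptothecin quantified by reversed-phase HPLC with fluorescence detection (ex 397, em 482 nm) against standard calibration curves; Km, Vmax and Vmax/Km derived.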

In data set [8] the test system is Escherichia coli. As to the kind of experiment: Activity of Escherichia coli beta-glucuronidase. The essentials: as §3
Another data set concerns Plasma. As to the kind of experiment: Stability in 95% human plasma. Format: ADME, cell-free. In short, it runs like this: (§4)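 Incubated in 95% human plasma at 37 °C up to 6 h. Aliquots neutralized with 12 mM phosphoric acid, extracted three times with ethyl acetate, dried, redissolved in mobile phase, filtered and analysed by reversed-phase HPLC with fluorescence detection.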

Data set [9] relates to HepG2. Description: Cytotoxicity against human HepG2 cells assessed as inhibition of [3H]thymidine in presence of beta-glucuronidase after 48 hrs. The class given is functional, cell-based. In short, it runs like this: (§5)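 As the plain [³H]thymidine assay (5 × 10³ cells/well, RPMI/10% serum, 48 h exposure, then 12 h 1 µCi/well pulse, scintillation counting), but β-glucuronidase (5 µg/mL; 1 µg/well) added together with drug. Triplicate wells, 1–3 experiments; IC50 interpolated from log dose–response curves.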

A short description of data set [10]: Prodrug hydrolysis by Escherichia coli beta-glucuronidase assessed as release of 10-hydroxycamptothecin at pH 7.0. Format: ADME. More on the design: scale not given: the % may be the effect or the level left. The settings on record: buffer. The essentials: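 Substrate incubated with E. coli β-glucuronidase (0.1 µg/mL) in pH 7.0 phosphate buffer at 37 °C. Aliquots taken over time; substrate and released 10-hydroxycamptothecin quantified by fluorescence-detected reversed-phase HPLC. Triplicate determinations.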

Data set [11] concerns COLO 205. Description: Cytotoxicity against human Colo 205 cells assessed as inhibition of [3H]thymidine in presence of beta-glucuronidase after 48 hrs. Format: functional, cell-based. In short, it runs like this: as §5
Data set [12] in a line: Cytotoxicity against human H298 cells assessed as inhibition of [3H]thymidine in presence of beta-glucuronidase after 48 hrs. Format: functional, cell-based. The essentials: as §5
For data set [13], the system named is HT-29. As to the kind of experiment: Cytotoxicity against human HT29 cells assessed as inhibition of [3H]thymidine in presence of beta-glucuronidase after 48 hrs. Format: functional, cell-based. The essentials: as §5
Data set [14] can be described thus: Stability in human plasma assessed as degradation after 10 mins. The class given is ADME, cell-free. The following applies: read-out: Activity. In short, it runs like this:
as §4

In brackets after ≈: the same amount, converted by molar mass.

One may read the solubility as how much of the substance goes into solution per volume. One may read the IC50 as the midpoint of a concentration-inhibition curve. Turning to `CC[C@@]1(O)C(=O)OCc2c1cc1n(c2=O)Cc2cc3cc(O)ccc3nc2-1` [HYDROXYCAMPTOTHECIN], the solubility came out at 13.7 µM (≈ 4.99 µg/mL) in data set [1] and 137 µM (≈ 49.9 µg/mL) in data set [2] (buffer). The concentration for half-maximal inhibition (IC50) turned out to be 9.1 nM in the data set with COLO 205 [3], 5.4 nM in the data set with HepG2 [4], 6.9 nM in data set [5] and 8.8 nM with HT-29 [6].
As a reminder, the Km is the substrate concentration at which the rate is half of its maximum. In general, Vmax refers to the top rate of the reaction or transport when substrate is in excess. Turning to `CC[C@@]1(O)C(=O)OCc2c1cc1n(c2=O)Cc2cc3c(NC(=O)OCc4ccc(O[C@@H]5O[C@H](C(=O)O)[C@@H](O)[C@H](O)[C@H]5O)cc4)cccc3nc2-1`, the Ratio with Escherichia coli [7] was found to be 0.03 min⁻¹. In the data set on Escherichia coli [8], the Michaelis constant (Km) is 30 µM and the Vmax came to 0.86 µM/min.
Take `CC[C@@]1(O)C(=O)OCc2c1cc1n(c2=O)Cc2cc3cc(OCc4ccc(O[C@@H]5O[C@H](C(=O)O)[C@@H](O)[C@H](O)[C@H]5O)c([N+](=O)[O-])c4)ccc3nc2-1`: the solubility in data set [1] was determined as 1100 µM (≈ 761 µg/mL); in data set [2] (phosphate buffer, read-out: Solubility) it was 2600 µM (≈ 1800 µg/mL). Besides, in the data set with Plasma, the Stability entry was “Stable”. Further, the 50% inhibitory concentration (IC50) in the data set with HepG2 [9] is 6.6 nM; in the data set with COLO 205 [3], 94.2 nM; in the data set on COLO 205 [11] it was 10.2 nM; in data set [12], 11.1 nM; in the data set on HepG2 [4], 56.5 nM; in the data set with HT-29 [13], 10 nM. Further, the results for the IC50 (in data set [5]; in the data set with HT-29 [6]) were 91.1 nM and 97.8 nM, respectively. Also, the Activity in data set [10] is reported as greater than 50%. In the data set on Escherichia coli [7], the Ratio is 15 min⁻¹. In addition, the Km in the data set on Escherichia coli [8] worked out at 0.18 µM. For the same compound, the Vmax in the data set with Escherichia coli [8] stood at 2.7 µM/min.
On to `CC[C@@]1(O)C(=O)OCc2c1cc1n(c2=O)Cc2cc3cc(OC(=O)OCc4ccc(O[C@@H]5O[C@H](C(=O)OC)[C@@H](O)[C@H](O)[C@H]5O)cc4)ccc3nc2-1`, for which, in [14], the metabolised at 10 min turned out to be 70%.
